Screens: PubChem BioAssay, The Scripps Research Institute Molecular Screening Center
Most compounds without a hit are left out; they make up all but 3.7% or so of the library.
TAAR1 antag: human TAAR1 antagonism; 1.5% of 360,000 active; CHO RD-HGA16 TAAR1, Fluo-8 calcium fluorescence, antagonist; AID 624466; inhibition, % at 3 µM; Q96RJ0;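 active means inhibition above a per-plate cutoff, the mean inhibition of test compounds on that plate plus 3 SD, cut at about 49% in these data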;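 further: 0% = DMSO plus EC80 beta-PEA response and 100% = DMSO alone without agonist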
Target sequence (Q96RJ0 whole entry, looked up): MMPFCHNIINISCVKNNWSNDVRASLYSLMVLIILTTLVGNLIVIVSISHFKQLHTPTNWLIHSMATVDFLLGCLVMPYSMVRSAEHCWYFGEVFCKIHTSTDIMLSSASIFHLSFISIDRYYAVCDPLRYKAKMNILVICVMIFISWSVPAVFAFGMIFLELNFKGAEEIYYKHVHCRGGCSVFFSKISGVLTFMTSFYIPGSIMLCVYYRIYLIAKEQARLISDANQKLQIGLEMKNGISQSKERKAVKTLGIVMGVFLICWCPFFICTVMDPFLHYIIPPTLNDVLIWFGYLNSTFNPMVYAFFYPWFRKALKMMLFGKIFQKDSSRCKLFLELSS
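Test system: hTAAR1-expressing CHO RD-HGA16 cells, Gα16-coupled; Probe or stimulus: EC80 β-phenethylamine stimulus; Compound dosing: single nominal final test compound concentration of 3 µM; Timing: 140 s kinetic read after compound, 140 s after agonist; Signal: Fluo-8 calcium-sensitive fluorescence; Measure: % inhibition of agonist calcium response; Controls: DMSO and EC80 PEA controls.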
rCAG binder-1: r(CAG) repeat RNA binding; AID 651821; inhibition, % at 3 µM; 1.3% of 370,000 active; TO-PRO-1 dye displacement fluorescence;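 active means inhibition above the plate cutoff, the mean of all test compounds on that plate plus 3 SD, cut at about 35% in these data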;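 further: 0% = DMSO alone and 100% = 100 µM mitoxantrone as full dye displacement; higher means more dye released from RNA so lower well fluorescence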
HCV core dimer: HCV core protein dimerization inhibition; TR-FRET GST/Flag-core106 dimerization, 1536-well; inhibition, % at 5 µM; 0.33% of 300,000 active; AID 1899;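 active means inhibition above the mean of all tested compounds plus 3 SD, set per screening campaign, cut at about 45% in these data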
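test system = GST/Flag-tagged HCV core106 proteins | probe or stimulus = Eu donor and XL665 acceptor anti-tag antibodies | times = compound-protein-antibody incubation 4 h at 22.5 °C | signal = TR-FRET, excitation 340 nm, emission 617 and 671 nm | measure = percent inhibition of core106 dimerization signal | controls = wells lacking GST-core106 and wells with excess unlabelled core106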
HCV NS3 hel inh: inhibitors of Hepatitis C virus NS3 helicase | NS3 helicase DNA unwinding, Cy5 molecular beacon fluorescence | inhibition, % at 10.9 µM | 0.56% of 290,000 active | AID 1800;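 active means inhibition above the mean of all tested compounds plus 3 SD, set per campaign, cut at about 35% in these data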;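 further: 0% = DMSO wells and 100% = thioflavine S control wells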
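assay system = NS3 helicase fragment of HCV | buffer or medium = MOPS pH 6.5, MgCl2, DTT, Tween20, BSA | timing = 60 min unwinding reaction at 25 °C after ATP addition | signal = Cy5 beacon fluorescence read at start and 1 h | read-out basis = % inhibition of unwinding | control set = low DMSO, high thioflavine S at 110 µM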
TAAR1 ag: human TAAR1 agonism | Q96RJ0 | CHO RD-HGA16 TAAR1, Fluo-8 calcium fluorescence; vehicle wells 0%, saturating PEA agonist 100% | activation, % at 3 µM | 0.99% of 360,000 active | AID 624467;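 active means activation above the mean activation of all test compounds in the run plus 3 SD, cut at about 38% in these data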
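Assay system – CHO-derived RD-HGA16 cells with stable Gα16 and human TAAR1 · Compound dosing – one-point dosing at 3 µM (nominal) · Incubation – 17-24 h seeding, 75 min 37 °C dye, 30 min RT · Measured by – kinetic Fluo-8 calcium fluorescence · Control set – DMSO vehicle as 0%, PEA at EC100 as 100% · Repeats – single well for each compound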
rCAG binder conf: r(CAG) RNA repeat binding, confirmation | shares compounds with rCAG binder-1 | inhibition, % at 3 µM | 70% of 4,300 active | AID 652065 | TO-PRO-1 dye displacement fluorescence;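 active means inhibition above a per-plate cutoff, the mean inhibition of sample wells plus 3 SD, cut at about 35% in these data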;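 further: loss of TO-PRO-1 fluorescence as compound displaces dye from 1x1 AA loop RNA; 0% = DMSO only wells and 100% = 100 µM mitoxantrone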
DNA CAG counter: disrupts DNA CAG TO-PRO-1 complex, flagging rCAG hits; shares compounds with rCAG binder-1; d(CAG) DNA oligo TO-PRO-1 dye displacement, fluorescence; inhibition, % at 3 µM; 94% of 4,300 active;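 active means inhibition above its plate's cutoff, the mean test-well inhibition plus 3 SD, cut at about 4.8% in these data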;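 further: 0% = DNA dye mix with DMSO and 100% = 100 µM mitoxantrone; hits displace the dye from DNA and so lower well fluorescence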
DNA CAG DR: disrupts DNA CAG TO-PRO-1 complex in dose response | AID 686960 | shares compounds with rCAG binder-1 | IC50, µM | DNA CAG/GTC duplex TO-PRO-1 dye displacement fluorescence | 20% of 250 active; in the data active means IC50 below about 10 µM
dCAG DNA bind: counter-screen for rCAG binders: DNA CAG TO-PRO-1 complex inhibitors, late stage. shares compounds with rCAG binder-1. d(CAG) DNA duplex TO-PRO-1 dye displacement, fluorescence. IC50, µM. 80% of 30 active
rCAG binder-2: binds r(CAG) RNA repeats in late stage dose response. 100% of 30 active. IC50, µM. AID 720651. shares compounds with rCAG binder-1. r(CAG) RNA TO-PRO-1 dye displacement, fluorescence
The depositor's hits bear a star; · = not tested or not shown. Unless noted, how the calls were made is not given here.

SMILES | TAAR1 antag | rCAG binder-1 | HCV core dimer | HCV NS3 hel inh | TAAR1 ag | rCAG binder conf | DNA CAG counter | others
O=C(Nc1ccc(F)cc1)N[C@@H]1C[C@@H]2O[C@H](CO)CC[C@@H]2O[C@@H]1CCc1ccc(C2=CCCC2)cc1 | · | 4 | · | · | · | · | ·
Cc1c(OC(C)C(=O)O)ccc2c(-c3ccccc3)cc(=O)oc12 (stereo not drawn) | 5 | 0 | -7 | 8 | 0 | · | ·
COc1cc(/C=C2\SC(=S)N(NC(=O)c3ccccc3O)C2=O)ccc1O | 30 | 55* | -36 | -2 | 31 | 34 | 13*
O=C(O)/C(=C\c1ccc2ccccc2c1)c1cccc2ccccc12 | -27 | 58* | 11 | · | 1 | 52* | 17*
CCc1nc2nc(C)c(NS(=O)(=O)c3ccc(C4CCCCC4)cc3)c(=O)n2[nH]1 | -16 | 49* | 11 | 21 | 12 | 44* | 14*
CCN1CCN(CCCNC(=O)c2ccc(/C=C3/Sc4ccccc4N(Cc4ccccc4F)C3=O)cc2)CC1 | 44 | -6 | -12 | -47 | 15 | · | ·
COC(=O)c1ccc(Cn2ccc3ccc(-c4ccc5ccn(Cc6ccccc6)c5c4)cc32)cc1 | · | 13 | · | · | · | · | ·
COc1ccc2nc(NNC(=O)c3cc(=O)c4ccccc4o3)sc2c1 | 14 | 36* | 2 | -9 | 0 | 55* | 19*
O=C(COC(=O)CNS(=O)(=O)c1cccc(F)c1)NCCc1ccccc1 | -11 | 1 | · | · | 5 | · | ·
O=C(NN1C(=O)c2cc(Br)ccc2NC1c1ccccc1Cl)c1ccncc1 (stereo not drawn) | -22 | 7 | 2 | -2 | -1 | · | ·
Cc1ccc(S(=O)(=O)N2CCOCC2)cc1C(=O)N(C)CCOc1ccc(Cl)cc1 | · | · | -1 | -2 | · | · | ·
O=C(NNC(=S)Nc1ccc(Cl)c(Cl)c1)c1cccc([N+](=O)[O-])c1 | 7 | 79* | 3 | -7 | 1 | 79* | 33*
COc1cccc(CNS(=O)(=O)c2cc3c(cc2Br)CC(C)N3C(C)=O)c1 (stereo not drawn) | · | 3 | · | · | · | · | ·
Cc1nc2nc(C)c(NS(=O)(=O)c3ccc(C4CCCCC4)cc3)c(=O)n2[nH]1 | -4 | 38* | 1 | 8 | -2 | 40* | 9.5*
Brc1ccc(-c2nn3c(-c4ccccc4)nnc3s2)cc1 | · | 7 | · | · | · | · | ·
COc1cc(/C=C2\SC(=S)N(CC(=O)O)C2=O)ccc1OS(=O)(=O)c1ccc(C)cc1 | -5 | 81* | 13 | · | 2 | 86* | 56*
O=C(O)CSc1nnc(COc2cccc3ccccc23)n1Cc1ccccc1 | -28 | 38* | 8 | 10 | 0 | 43* | 11*
Cc1cc(=O)[nH]c(SCC(=O)Nc2nc(-c3ccccc3)cs2)n1 | 11 | 36* | 12 | 14 | 5 | 33 | 9.5*
CCCCNS(=O)(=O)c1ccc2nc(SCC(N)=O)[nH]c2c1 | -10 | -2 | -2 | -1 | 0 | · | ·
O=C(O)c1ccc(NC(=O)c2ccc(Cl)cc2)c(NC(=O)c2ccc(Cl)cc2)c1 | -8 | 71* | 16 | 6 | 1 | 59* | 23*
CCN(C(=O)[C@@H](C)[C@@H](O)c1ccc(C(C)=O)cc1)c1ccccc1 | · | 1 | · | · | · | · | ·
CC1CCCN(S(=O)(=O)c2ccc(C(=O)Nc3nnc(C4CC4)o3)cc2)C1 (stereo not drawn) | 0 | 16 | -12 | 30 | -1 | · | ·
